In the library only some 4.3% were active in any assay of this set; here they are far more common.
AHR act – activates the human aryl hydrocarbon receptor. AHR-responsive luciferase reporter cells, luminescence. activation, % at 5 µM. actives 2.5% (n = 320,000); in the data active means activation above about 47%;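 further: 0% = vehicle wells and 100% = reference agonist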
SR-BI uptake up – enhances SR-BI lipid uptake from DiI-HDL | CHO ldlA[mSR-BI] cells, DiI-HDL uptake fluorescence, 3 h; 100 = double the neutral-control signal | AID 504775 | activation, % at 12.5 µM | actives 0.096% (n = 320,000);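 active means mean replicate activation of at least 60% and every replicate at or above 60%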;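 further: 0% = median plate neutral-control signal and 100% = twice that signal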
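System: CHO ldlA[mSR-BI] cells / Medium: HEPES-buffered (25 mM, pH 7.4) F12 plus 0.5% BSA / Probe or stimulus: labelled HDL, 10 µg/mL / Doses: single compound concentration, delivered by pin transfer / Schedule: 3 h, 37 °C / Measured by: DiI fluorescence, bottom read / Measure: cell-associated DiI fluorescence as measure of HDL uptake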
Lipid droplet – hepatic lipid droplet formation modulation; actives 0.4% (n = 240,000); AML12 mouse hepatocytes, oleate lipid droplets, BODIPY imaging; inhibition, % at 6.5 µM; AID 1656;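 active means lipid droplet intensity inhibited by at least 50%, with more than 500 cells counted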
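Material – mouse AML12 hepatocyte cell line, fixed after treatment · Compound dosing – one dose, 6.5 µM compound · Times – compound with oleate, overnight · Measured by – Image-based BODIPY and DAPI two-channel analysis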
SMARCA2 act – activators of SMARCA2 function; activation, % at 9.1 µM; actives 1% (n = 370,000); MG213 cells, MMTV-luciferase reporter, dexamethasone, overnight; in the data active means activation above about 7.8%;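 further: 0% = vehicle wells and 100% = reference activator wells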
Yeast superoxide – lowers age-related superoxide in aged yeast cells; S. cerevisiae aged cells, superoxide DHE fluorescence; hits give low values; superoxide response (% of plate mean), % at 10 µM; actives 0.18% (n = 330,000); AID 2690;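 active means superoxide response under a set limit, about three screen SD below normal, cut at about 65% in these data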;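 further: yeast aged for seven days with compound at 30 °C before DHE staining; 100% = average MFI of all compound-treated wells on the plate with controls excluded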
SR-BI DiI inh – mouse SR-BI HDL lipid transfer inhibition; AID 488896; Q61009; ldlA[mSR-BI] CHO cells, DiI-HDL uptake fluorescence, 3 h; inhibition, % at 12.5 µM; actives 0.96% (n = 320,000);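 active means mean replicate inhibition of at least 70% and a set share of replicates each scoring 70 or more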;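 further: 0% = median of neutral control wells and 100% = median of positive control wells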
Target sequence (Q61009 whole entry, looked up): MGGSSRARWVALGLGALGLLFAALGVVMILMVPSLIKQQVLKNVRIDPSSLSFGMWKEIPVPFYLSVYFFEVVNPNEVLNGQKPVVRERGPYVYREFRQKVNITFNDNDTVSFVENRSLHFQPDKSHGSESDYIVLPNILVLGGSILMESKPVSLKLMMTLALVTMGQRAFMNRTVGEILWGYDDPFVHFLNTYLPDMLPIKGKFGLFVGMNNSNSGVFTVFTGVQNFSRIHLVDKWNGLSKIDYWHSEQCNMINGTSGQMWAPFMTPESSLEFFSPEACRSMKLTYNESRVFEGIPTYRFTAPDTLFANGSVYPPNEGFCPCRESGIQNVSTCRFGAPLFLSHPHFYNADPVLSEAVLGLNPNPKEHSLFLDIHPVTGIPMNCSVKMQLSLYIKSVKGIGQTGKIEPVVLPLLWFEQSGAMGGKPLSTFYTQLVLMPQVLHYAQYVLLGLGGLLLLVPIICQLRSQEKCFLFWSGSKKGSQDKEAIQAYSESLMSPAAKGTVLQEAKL
* hit, by the source's call; u = inconclusive; x = no result shown.

SMILES	AHR act	SR-BI uptake up	Lipid droplet	SMARCA2 act	Yeast superoxide	SR-BI DiI inh
Fc1ccc(Cn2ccc3ccc(-c4ccc5ccn(Cc6ccc(F)cc6F)c5c4)cc32)c(F)c1	x	x	x	-1	x	x
CCOc1ccccc1NC(=O)Nc1cccc(NC(C)=O)c1	18	x	2	0	102	x
CC(C=NN=C1C(=O)Nc2ccccc21)=Cc1ccccc1	x	x	x	-2	x	x
CON/C=N/C(=S)Nc1ncc(C(F)(F)F)cc1Cl	12	4	12	-1	111	-4
CCN(CC)CCNC(=O)CCn1c(=S)[nH]c2cc3c(cc2c1=O)OCO3	1	-8	-5	1	98	8
CCCCCCN1CCS(=O)(=O)N(Cc2ccc(C)cc2)C(C(=O)OC)C1 (configuration not stated)	x	x	x	-1	x	x
COc1cccc(C(=O)NN2CC(O)=C(c3nc(C)cs3)C2=N)c1	53*	-21	-3	-2	101	21
COc1cc2sc3cc(NCc4ccc5c(c4)OCO5)ccc3c(=O)c2cc1OC	7	-73	x	3	92	73*
CCOC(=O)N1CCN(C(=O)C[C@H]2C[C@@]3(C(=O)OC)C(=C[C@H](C(C)(C)C)O[C@@H]3C)N(Cc3ccco3)C2=O)CC1	x	x	x	6	x	x
CC(=O)Nc1nnc(-c2ccc3c(c2)CCCC3)o1	59*	-8	x	7	93	8
Cc1cc(C(=O)NC(=S)Nc2ccccc2N2CCCC2)ccc1[N+](=O)[O-]	50*	16	15	-3	101	-16
CC(=O)C1=CN(Cc2ccccc2)CCC1=O	x	245*	x	-5	x	-245
CC1CCCN(S(=O)(=O)c2ccc3[nH]c(=O)cc(C(=O)NCCCN4CCCCCC4)c3c2)C1 (configuration not stated)	x	x	x	-4	x	x
CCc1cc(/C(Cc2ccccn2)=N\Nc2ccccc2)c(O)cc1O	77*	-18	2	5	114	18
COC(=O)C1CN(Cc2cn(CCC3OCCO3)nn2)CCS(=O)(=O)N1Cc1ccc(OC)cc1 (configuration not stated)	x	x	x	-2	x	x
CC/C(=N/Nc1cccc(C)c1)c1cnnc(SC)n1	13	-71	x	-1	109	u
O=C(CSC1=NNC(c2ccccn2)S1)Nc1cccc(Cl)c1 (configuration not stated)	6	-78	-33	1	108	78*
COc1ccc(-c2cn3c(C)c(C(=O)Nc4ccncc4)sc3n2)cc1	-6	-83	x	-2	92	83*
Cc1ccc(Nc2nc(Nc3ccc(C)cc3)nc(SC3=NCCS3)n2)cc1	60*	-43	14	-1	99	43
COCCCNC(=O)CSc1nnc(-c2ccncc2)n1-c1ccc(OC)cc1	x	x	x	-2	x	x
O=c1[nH]c2ccccc2cc1-c1noc(-c2cccnc2)n1	73*	0	x	5	104	0
C[C@H](NS(=O)(=O)c1ccc2c(c1)OCCCO2)C(=O)N1CCN(Cc2ccccc2)CC1	x	24	x	-4	x	-24
Cc1ccc2[nH]c(=O)c(-c3noc(C(C)C)n3)cc2c1	55*	3	x	-3	102	-3
COc1ccc(N2C(=O)[C@@H]3[C@H](C2=O)[C@H]2c4ccccc4C=CN2[C@@H]3C(C)=O)cc1	51*	37	7	2	99	-37
[O-]C(=C(C(=S)Nc1cccc2ccccc12)[n+]1cccc(CO)c1)c1ccc(Cl)s1	x	-19	x	-4	x	19
SMILES	AHR act	SR-BI uptake up	Lipid droplet	SMARCA2 act	Yeast superoxide	SR-BI DiI inh
Oc1ccc2ccccc2c1C=Nc1ccccc1-c1nc2ccccc2[nH]1	65*	-51	10	5	73	51
Cc1noc(C(=O)Nc2cc(Cl)ccc2O)c1Cl	56*	-1	-3	0	86	1
Cc1nn(-c2ccccc2)c(=O)c2ccccc12	61*	-17	10	4	113	17
Cc1ccc(C(=O)n2c3ccccc3c3ccccc32)cc1	3	-74	6	0	91	74*
c1cn2c(NC3CCCCC3)c(-c3ccc(SC4CCCCC4)cc3)nc2cn1	1	14	x	0	94	-14
Cc1cccc2cc3c(NC(=O)C(C)C)nn(C)c3nc12	72*	7	x	1	103	-7
CCCCOc1ccc(C(=O)n2ccc3ccc(-c4ccc5ccn(Cc6ccccc6)c5c4)cc32)cc1	x	x	x	-2	x	x
CCOC(=O)CC[C@@H]1CC[C@]2(CCCN(Cc3nccs3)C2)O1	x	x	x	-4	x	x
COc1cccc(CN(C)C(=O)[C@H]2O[C@@H](n3cnc4c(=O)[nH]c(N)nc43)[C@H](O)[C@@H]2O)c1	x	x	x	-1	x	x
CCCCCSc1nc2c(cnn2-c2ccccc2)c(=O)[nH]1	18	-5	0	-1	108	5
CCn1c(-c2cccnc2Cl)nc2cc(Cl)c(Cl)cc21	52*	-8	5	3	84	8
Cc1cc(C(=O)N[C@H](c2ccccc2)[C@@]2(C)C[C@@H]2[C@@H](C)C(=O)Nc2ccc3ccccc3c2)no1	4	-6	-32	-1	95	6
COc1ccc(C)cc1NCc1cc(=O)oc2cc(-c3ccccc3)c(O)cc12	49*	-25	7	0	102	25
CCN(CC)S(=O)(=O)c1ccc(S(=O)(=O)N(CC(=O)Nc2ccccc2)CC2CCCO2)cc1 (configuration not stated)	1	-9	x	0	70	9
O=C(CN1CCCc2ccccc21)N/N=C/c1c(O)ccc2ccccc12	38	195*	-1	-3	94	-195
C/C(=N\N=c1/sc2ccccc2n1C)c1ccc(N2CCOCC2)cc1	53*	-10	2	4	110	10
COc1ccc(OC)c(CN2CCN(C(=O)c3ccc(S(=O)(=O)Nc4ccccc4F)cc3)CC2)c1	1	-58	x	-3	80	58
CCCOc1ccc(C(F)(F)F)cc1NC(=O)c1cc(C)on1	0	-72	x	1	96	72*
C=CCN1C(=O)[C@@H](CC(=O)NCc2cccs2)[C@]2(C(=O)OC)CCCCC=C12	x	x	x	-5	x	x
Cn1cc(/C=N/NC(=O)COc2ccccc2[N+](=O)[O-])c2ccccc21	58*	-31	-23	0	104	31
CCCN1CCCCC(NC(=O)COCc2ccccc2)C1=O (configuration not stated)	x	x	x	-3	x	x
N#CC1=C(N)N2C(=C(C#N)C1c1ccccc1)Sc1ccccc12 (configuration not stated)	88*	x	2	x	109	x
